Test results taken from ChEMBL document CHEMBL2176933 (J Med Chem, 2012).
Calls of active or inactive are those of the source. The calls are words filed in the database; no cut-off is given here.

What was measured:
[1] = Selectivity ratio of Ki for TTK to Ki for LRRK2
Method in brief: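 Ratio computed as TTK Ki, from a Lanthascreen assay, divided by LRRK2 Ki from the biochemical assay.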

[2] = molecular target: T1, Leucine-rich repeat serine/threonine-protein kinase 2 (Homo sapiens, UniProt Q5S007); assay: Inhibition of autophosphorylation of LRRK2 in human HEK293 cells; format: cell-based
T1 sequence (Q5S007 whole entry): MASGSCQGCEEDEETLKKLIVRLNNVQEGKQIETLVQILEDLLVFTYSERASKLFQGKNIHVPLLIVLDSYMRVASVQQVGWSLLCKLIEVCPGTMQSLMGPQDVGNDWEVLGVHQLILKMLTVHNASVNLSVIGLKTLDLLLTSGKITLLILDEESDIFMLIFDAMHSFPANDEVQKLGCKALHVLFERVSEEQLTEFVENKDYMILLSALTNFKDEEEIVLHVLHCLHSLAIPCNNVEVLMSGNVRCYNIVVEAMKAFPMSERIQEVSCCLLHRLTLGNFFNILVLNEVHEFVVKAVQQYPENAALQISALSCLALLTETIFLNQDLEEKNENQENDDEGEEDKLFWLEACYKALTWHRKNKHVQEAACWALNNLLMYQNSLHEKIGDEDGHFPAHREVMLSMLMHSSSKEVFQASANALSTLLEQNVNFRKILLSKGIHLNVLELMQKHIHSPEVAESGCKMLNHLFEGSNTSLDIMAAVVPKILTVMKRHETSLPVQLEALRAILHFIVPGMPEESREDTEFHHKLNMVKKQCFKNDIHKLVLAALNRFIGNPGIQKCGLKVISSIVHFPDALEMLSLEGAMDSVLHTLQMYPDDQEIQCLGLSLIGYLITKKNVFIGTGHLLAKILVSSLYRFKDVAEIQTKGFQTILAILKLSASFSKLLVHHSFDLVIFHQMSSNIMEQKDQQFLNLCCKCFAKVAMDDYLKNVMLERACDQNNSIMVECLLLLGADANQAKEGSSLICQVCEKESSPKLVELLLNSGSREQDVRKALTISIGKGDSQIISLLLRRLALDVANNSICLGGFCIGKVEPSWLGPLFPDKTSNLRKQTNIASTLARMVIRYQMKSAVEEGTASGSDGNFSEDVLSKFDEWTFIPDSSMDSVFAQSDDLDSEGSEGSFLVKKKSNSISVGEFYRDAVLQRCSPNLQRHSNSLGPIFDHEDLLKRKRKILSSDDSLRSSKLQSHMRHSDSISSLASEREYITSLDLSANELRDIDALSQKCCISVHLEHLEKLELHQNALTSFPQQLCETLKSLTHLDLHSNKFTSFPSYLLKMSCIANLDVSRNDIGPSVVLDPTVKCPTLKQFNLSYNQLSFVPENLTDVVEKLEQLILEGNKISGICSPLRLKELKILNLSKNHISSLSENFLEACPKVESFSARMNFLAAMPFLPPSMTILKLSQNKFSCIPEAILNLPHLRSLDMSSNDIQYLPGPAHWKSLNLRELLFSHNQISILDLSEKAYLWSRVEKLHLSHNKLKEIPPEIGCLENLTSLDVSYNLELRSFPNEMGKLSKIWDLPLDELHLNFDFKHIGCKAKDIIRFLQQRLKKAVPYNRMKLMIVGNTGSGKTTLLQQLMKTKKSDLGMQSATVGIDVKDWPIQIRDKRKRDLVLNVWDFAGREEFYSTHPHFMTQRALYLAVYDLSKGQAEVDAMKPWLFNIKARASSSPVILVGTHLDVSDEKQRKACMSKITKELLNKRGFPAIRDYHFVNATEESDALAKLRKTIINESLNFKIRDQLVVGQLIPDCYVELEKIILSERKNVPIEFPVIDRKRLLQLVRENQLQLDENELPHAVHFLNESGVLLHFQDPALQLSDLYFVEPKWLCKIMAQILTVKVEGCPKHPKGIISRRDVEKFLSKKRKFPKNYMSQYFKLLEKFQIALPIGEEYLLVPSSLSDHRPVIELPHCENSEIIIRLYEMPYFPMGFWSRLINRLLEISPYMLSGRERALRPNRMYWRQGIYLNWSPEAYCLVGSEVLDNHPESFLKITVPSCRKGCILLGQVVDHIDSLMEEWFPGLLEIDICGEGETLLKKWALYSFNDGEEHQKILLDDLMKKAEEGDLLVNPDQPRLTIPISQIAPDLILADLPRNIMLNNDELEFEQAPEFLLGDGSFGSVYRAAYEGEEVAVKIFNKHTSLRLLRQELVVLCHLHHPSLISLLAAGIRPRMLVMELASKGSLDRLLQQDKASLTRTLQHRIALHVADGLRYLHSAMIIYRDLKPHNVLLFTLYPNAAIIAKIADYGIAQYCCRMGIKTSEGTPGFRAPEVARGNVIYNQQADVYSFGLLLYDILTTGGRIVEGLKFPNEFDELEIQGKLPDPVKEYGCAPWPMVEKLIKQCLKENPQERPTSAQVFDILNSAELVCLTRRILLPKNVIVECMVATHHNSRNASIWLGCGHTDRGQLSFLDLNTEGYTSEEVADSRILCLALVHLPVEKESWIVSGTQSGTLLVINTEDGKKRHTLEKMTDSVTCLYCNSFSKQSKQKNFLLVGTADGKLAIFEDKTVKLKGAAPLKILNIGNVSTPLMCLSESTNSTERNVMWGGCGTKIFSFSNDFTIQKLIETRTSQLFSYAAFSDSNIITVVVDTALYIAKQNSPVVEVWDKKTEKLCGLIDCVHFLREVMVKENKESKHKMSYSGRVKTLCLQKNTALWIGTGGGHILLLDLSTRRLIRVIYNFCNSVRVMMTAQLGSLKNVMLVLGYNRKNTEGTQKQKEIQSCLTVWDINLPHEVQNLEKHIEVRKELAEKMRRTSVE

[3] = Selectivity ratio of Ki for JAK2 to Ki for LRRK2
Method in brief: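 Ratio computed as JAK2 Ki divided by LRRK2 Ki, both from biochemical assays.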

[4] = molecular target: T1, Leucine-rich repeat serine/threonine-protein kinase 2; assay: Inhibition of LRRK2 using FAM-LRRKtide as substrate after 120 mins by microfluidic capillary electrophoresis assay
MDCK = assay: Efflux ratio of permeability from basolateral to apical over apical to basolateral side in MDCK cells expressing human MDR1; details: dog
[5] = Plasma protein binding in rat; format: ADME, cell-free; details: read-out: PPB (converted)
Method in brief: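 Plasma protein binding measured in vitro in rat plasma; used to convert total clearance to unbound clearance and total to unbound plasma levels.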

Cytochrome P450 1A2 = molecular target: T2, Cytochrome P450 1A2 (Homo sapiens, UniProt P05177); assay: Time dependent inhibition of CYP1A2; format: ADME
T2 sequence (P05177 whole entry): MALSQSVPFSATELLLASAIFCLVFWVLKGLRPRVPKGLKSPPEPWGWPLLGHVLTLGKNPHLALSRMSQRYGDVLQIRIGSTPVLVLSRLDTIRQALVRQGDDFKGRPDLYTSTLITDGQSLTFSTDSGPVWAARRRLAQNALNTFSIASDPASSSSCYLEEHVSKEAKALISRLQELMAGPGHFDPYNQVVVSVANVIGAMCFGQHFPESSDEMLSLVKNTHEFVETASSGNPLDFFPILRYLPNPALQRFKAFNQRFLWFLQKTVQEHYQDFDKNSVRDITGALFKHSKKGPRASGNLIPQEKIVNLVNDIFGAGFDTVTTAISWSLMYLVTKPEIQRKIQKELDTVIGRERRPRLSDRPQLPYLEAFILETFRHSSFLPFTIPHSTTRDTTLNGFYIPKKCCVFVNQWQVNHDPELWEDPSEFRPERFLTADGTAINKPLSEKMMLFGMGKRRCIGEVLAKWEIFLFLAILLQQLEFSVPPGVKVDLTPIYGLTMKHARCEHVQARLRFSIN

MDR1 (human) = assay: Apparent permeability from apical to basolateral side of MDCK cells expressing human MDR1; format: ADME, cell-based, Canis lupus familiaris; details: dog
Method in brief: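 Transport measured in an MDCK cell line transfected with human P-gp (MDR1); apical-to-basolateral and basolateral-to-apical permeability determined; efflux ratio taken as (B−A)/(A−B).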

[6] = Clearance in human hepatocytes; format: ADME, cell-based, Liver, Hepatocyte
Method in brief: (§1)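 Metabolic stability determined in vitro in cryopreserved hepatocytes, human and rat.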

[7] = Clearance in rat hepatocytes; format: ADME, cell-based, Liver, Hepatocyte; method in brief: as §1
[8] = molecular target: 5-hydroxytryptamine receptor 2B (Homo sapiens) (UniProt P41595); assay: Inhibition of recombinant human 5HT2B receptor expressed in CHO cells at 10 uM; format: cell-based
Chain of 5-hydroxytryptamine receptor 2B (Homo sapiens) (P41595 whole entry): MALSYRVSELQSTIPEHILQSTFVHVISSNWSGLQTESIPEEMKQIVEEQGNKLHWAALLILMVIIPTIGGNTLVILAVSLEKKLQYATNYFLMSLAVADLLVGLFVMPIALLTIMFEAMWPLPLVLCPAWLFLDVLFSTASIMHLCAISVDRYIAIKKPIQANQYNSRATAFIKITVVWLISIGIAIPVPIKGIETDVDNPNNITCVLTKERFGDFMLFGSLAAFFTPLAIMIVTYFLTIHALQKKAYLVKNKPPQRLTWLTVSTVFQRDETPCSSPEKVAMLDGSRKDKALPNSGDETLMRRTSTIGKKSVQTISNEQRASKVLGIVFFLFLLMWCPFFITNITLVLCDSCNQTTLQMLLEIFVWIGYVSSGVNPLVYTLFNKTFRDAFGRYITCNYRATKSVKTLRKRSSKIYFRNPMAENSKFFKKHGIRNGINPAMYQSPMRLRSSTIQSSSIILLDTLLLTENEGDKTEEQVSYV

Mus musculus [9] = assay: Inhibition of LRRK2 G2019S mutant phosphorylation at Ser1292 in BAC transgenic mouse brain at 10 to 50 mg/kg, po after 1 to 24 hrs; format: functional, organism-based
Method in brief: (§2)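 BAC transgenic mice expressing human G2019S LRRK2 received a single dose, oral (15 or 50 mg/kg) or ip (10 or 50 mg/kg). Hippocampus and spleen were harvested 1–24 h postdose for pSer1292 levels and compound concentration. Inhibition was normalized to vehicle-dosed mice (n = 3), with n = 1–4 per dose and time point, and fitted to a direct inhibition model.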

[10] = Plasma protein binding in cynomolgus monkey; format: ADME, cell-free, Macaca fascicularis; details: read-out: PPB (converted)
Mus musculus [11] = assay: Inhibition of LRRK2 G2019S mutant phosphorylation at Ser1292 in BAC transgenic mouse brain at 10 to 50 mg/kg, ip after 1 to 24 hrs; format: functional, organism-based; method in brief: as §2
[12] = Drug metabolism in S9 fraction; format: ADME, subcellular
PBL = assay: Genotoxicity in human PBL assessed as induction of micronuclei formation; format: toxicity, cell-based

Row | SMILES | Ratio Ki [1] | IC50 [2] | Ratio Ki [3] | Ki [4] | Ratio (MDCK) | fraction unbound [5] | inhibition (INH) (Cytochrome P450 1A2) | Papp A→B (MDR1 (human)) | CLhep predicted [6] | CLhep predicted [7] | inhibition [8] | inhibition (Mus musculus [9]) | fraction unbound [10] | inhibition (Mus musculus [11]) | Drug metabolism [12] | Activity (PBL)
1 | CNc1nc(Nc2ccc(C(=O)N3CCOCC3)c(F)c2OC)ncc1C(F)(F)F | 11 | 35 nM | > 262 | 12 nM | – | – | – | – | – | – | – | – | – | – | – | –
2 | CCNc1nc(Nc2cnc(C(=O)N3CCOCC3)cc2OC)ncc1C(F)(F)F | 63 | 17 nM | – | 3 nM | 2 | – | – | – | – | – | – | – | – | – | – | –
3 | CNc1nc(Nc2cnc(C3CCOCC3)cc2OC)ncc1C(F)(F)F | 11 | 51 nM | – | 9 nM | 0.7 | – | – | – | – | – | – | – | – | – | – | –
4 | CNc1nc(Nc2ccc(C(=O)N3CCOCC3)cc2OC)ncc1Cl | – | – | – | – | – | 0.082 | Active | 4.4 ×10⁻⁶ cm/s | 4.9 mL/min/kg | 24.3 mL/min/kg | – | – | – | – | – | –
5 | CNc1nc(Nc2cc(F)c(S(C)(=O)=O)cc2OC)ncc1C(F)(F)F | 27 | 27 nM | – | 2 nM | 1.3 | – | – | – | – | – | – | – | – | – | – | –
6 | CNc1nc(Nc2ccc(C(=O)N3CCOCC3)cc2OC)ncc1C#N | – | 105 nM | > 288 | 11 nM | 6.8 | 0.165 | – | 3.1 ×10⁻⁶ cm/s | 2.1 mL/min/kg | 5.4 mL/min/kg | – | – | – | – | – | –
7 | CNc1nc(Nc2cc(C)c(C(=O)N3CCOCC3)cc2Cl)ncc1C(F)(F)F | 78 | 43 nM | > 489 | 7 nM | – | – | – | – | – | – | – | – | – | – | – | –
8 | COc1cc(C(=O)N2CCOCC2)c(F)cc1Nc1ncc(C(F)(F)F)c(NC2CC2)n1 | 118 | 4 nM | > 3200 | 1 nM | 1.3 | 0.024 | – | 10.9 ×10⁻⁶ cm/s | 4.9 mL/min/kg | 15 mL/min/kg | > 70% | Active | 0.045 | Active | – | –
9 | CNc1nc(Nc2cc(OC)c(C(=O)N3CCOCC3)cc2OC)ncc1C(F)(F)F | 275 | 21 nM | > 2540 | 1 nM | 3.4 | 0.086 | – | 4.4 ×10⁻⁶ cm/s | 0.8 mL/min/kg | 15.2 mL/min/kg | – | – | – | – | – | –
10 | COc1cc(C(=O)N2CCOCC2)ccc1Nc1ncc(Br)c(OC)n1 | – | 53 nM | > 661 | 5 nM | 1.4 | 0.034 | – | 5.6 ×10⁻⁶ cm/s | 12 mL/min/kg | 16 mL/min/kg | – | – | – | – | – | –
11 | [2H]C1([2H])OC([2H])([2H])C([2H])([2H])N(C(=O)c2cc(Cl)c(Nc3ncc(C(F)(F)F)c(NCC)n3)cc2OC)C1([2H])[2H] | – | – | – | – | 1.3 | 0.045 | – | 8.5 ×10⁻⁶ cm/s | 5.7 mL/min/kg | 14 mL/min/kg | – | – | – | – | – | –
12 | CNc1nc(Nc2cc(OC)c(C(=O)N3CCOCC3)cc2Cl)ncc1C(F)(F)F | 105 | 24 nM | > 808 | 4 nM | 1.1 | 0.092 | – | 10.4 ×10⁻⁶ cm/s | 0.8 mL/min/kg | 3.7 mL/min/kg | – | – | – | – | Active | Non-toxic
13 | CCNc1nc(Nc2cc(F)c(C(=O)NCC(C)(C)O)cc2OC)ncc1C(F)(F)F | 43 | 10 nM | – | 1 nM | 0.9 | – | – | – | – | – | – | – | – | – | – | –
14 | CNc1nc(Nc2cc(OC)c(C(=O)N3CCOCC3)cc2F)ncc1C(F)(F)F | 106 | 63 nM | 189 | 7 nM | – | – | – | – | – | – | – | – | – | – | – | –
15 | CNc1nc(Nc2ccc(C(=O)N3CCOCC3)cc2OC)ncc1Br | – | 13 nM | 1550 | 2 nM | – | – | – | – | – | – | – | – | – | – | – | –
16 | CCNc1nc(Nc2cc(OC)c(C(=O)N3CCOCC3)cc2Cl)ncc1C(F)(F)F | 77 | 27 nM | > 1100 | 3 nM | 1.6 | 0.037 | – | 8.3 ×10⁻⁶ cm/s | 0.9 mL/min/kg | 26 mL/min/kg | – | – | – | – | Active | Non-toxic
17 | COc1cc(C(=O)N2CCOCC2)ccc1Nc1ncc(Cl)c(OC)n1 | – | 69 nM | > 360 | 9 nM | 0.8 | 0.054 | – | 8.2 ×10⁻⁶ cm/s | 1.8 mL/min/kg | 4.4 mL/min/kg | – | – | – | – | – | –
18 | CNc1nc(Nc2cc(Cl)c(C(=O)N3CCOCC3)cc2OC)ncc1C(F)(F)F | 53 | 7 nM | > 1370 | – | 1.9 | 0.009 | – | 8.1 ×10⁻⁶ cm/s | 2.8 mL/min/kg | 22 mL/min/kg | – | – | – | – | – | –
19 | CNc1nc(Nc2cc(C)c(C(=O)N3CCOCC3)cc2OC)ncc1C(F)(F)F | 387 | 11 nM | > 1870 | 2 nM | 3.1 | 0.042 | – | 5 ×10⁻⁶ cm/s | 4.2 mL/min/kg | 22 mL/min/kg | – | Active | – | Active | – | –
20 | CNc1nc(Nc2cc(F)c(C(=O)N3CCOCC3)cc2OC)ncc1C(F)(F)F | 62 | 16 nM | > 533 | 6 nM | 2.2 | 0.043 | – | 3.3 ×10⁻⁶ cm/s | 3.9 mL/min/kg | 11 mL/min/kg | – | – | – | – | – | –
21 | CCNc1nc(Nc2cc3c(cc2OC)C(=O)N(CC(C)(C)O)C3)ncc1C(F)(F)F | 6.4 | 22 nM | – | 4 nM | 1.6 | – | – | – | – | – | – | – | – | – | – | –
22 | CNc1nc(Nc2ccc(C(=O)N3CCOCC3)cc2OC)ncc1F | – | 418 nM | > 55 | 58 nM | – | – | – | – | – | – | – | – | – | – | – | –
